Active and inactive are the calls of the source. The calls are words filed in the database; no cut-off is given here.
Key:
[1] = Hepatic extraction ratio in Sprague-Dawley rat hepatocytes; type: ADME, cell-based, Hepatocyte; conditions: in vivo, in the assay text read “in Sprague-Dawley rat” for “in Sprague-Dawley rat hepatocytes”, read-out: ERH
In short: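 Male Sprague-Dawley rats given 10 mg/kg po as a solution; compound measured in portal vein and systemic circulation to derive the hepatic extraction ratio.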

[2] = biological target: T1, TLR7 and TLR8 (Homo sapiens) (UniProt Q9NYK1+Q9NR97); assay: Agonist activity at TLR7/8 in human PBMCs co-cultured with primary human hepatocytes infected with HBV genotype C for 12 days assessed as increase in VEGF levels up to 5 uM measured after 42 days
T1 sequence (Q9NR97 whole entry, looked up): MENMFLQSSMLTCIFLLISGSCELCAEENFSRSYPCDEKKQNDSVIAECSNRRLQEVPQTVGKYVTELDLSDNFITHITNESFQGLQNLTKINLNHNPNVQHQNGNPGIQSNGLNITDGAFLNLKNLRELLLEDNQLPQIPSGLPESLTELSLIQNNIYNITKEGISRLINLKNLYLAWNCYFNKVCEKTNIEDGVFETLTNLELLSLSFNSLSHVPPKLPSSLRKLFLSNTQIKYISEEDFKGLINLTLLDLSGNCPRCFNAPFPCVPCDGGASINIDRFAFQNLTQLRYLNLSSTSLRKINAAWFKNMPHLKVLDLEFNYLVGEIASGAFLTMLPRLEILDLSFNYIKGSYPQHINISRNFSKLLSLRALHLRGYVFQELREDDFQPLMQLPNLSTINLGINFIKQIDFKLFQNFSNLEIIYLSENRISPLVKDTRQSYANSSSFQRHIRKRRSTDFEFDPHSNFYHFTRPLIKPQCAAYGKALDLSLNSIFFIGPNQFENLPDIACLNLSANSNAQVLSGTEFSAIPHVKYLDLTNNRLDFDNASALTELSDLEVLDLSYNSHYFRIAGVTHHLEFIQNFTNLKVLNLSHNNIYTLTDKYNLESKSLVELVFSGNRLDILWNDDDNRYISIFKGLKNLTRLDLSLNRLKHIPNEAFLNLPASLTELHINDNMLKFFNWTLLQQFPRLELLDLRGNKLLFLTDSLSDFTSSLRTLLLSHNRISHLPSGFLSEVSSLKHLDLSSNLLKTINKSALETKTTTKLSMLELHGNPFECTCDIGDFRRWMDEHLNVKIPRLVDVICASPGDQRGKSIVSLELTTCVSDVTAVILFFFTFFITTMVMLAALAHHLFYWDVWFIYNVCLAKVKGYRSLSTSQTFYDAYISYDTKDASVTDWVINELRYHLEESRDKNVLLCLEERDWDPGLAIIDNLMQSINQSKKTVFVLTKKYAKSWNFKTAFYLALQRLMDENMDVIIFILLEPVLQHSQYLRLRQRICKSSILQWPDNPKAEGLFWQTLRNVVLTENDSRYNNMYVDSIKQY
T1 sequence (Q9NYK1 whole entry, looked up): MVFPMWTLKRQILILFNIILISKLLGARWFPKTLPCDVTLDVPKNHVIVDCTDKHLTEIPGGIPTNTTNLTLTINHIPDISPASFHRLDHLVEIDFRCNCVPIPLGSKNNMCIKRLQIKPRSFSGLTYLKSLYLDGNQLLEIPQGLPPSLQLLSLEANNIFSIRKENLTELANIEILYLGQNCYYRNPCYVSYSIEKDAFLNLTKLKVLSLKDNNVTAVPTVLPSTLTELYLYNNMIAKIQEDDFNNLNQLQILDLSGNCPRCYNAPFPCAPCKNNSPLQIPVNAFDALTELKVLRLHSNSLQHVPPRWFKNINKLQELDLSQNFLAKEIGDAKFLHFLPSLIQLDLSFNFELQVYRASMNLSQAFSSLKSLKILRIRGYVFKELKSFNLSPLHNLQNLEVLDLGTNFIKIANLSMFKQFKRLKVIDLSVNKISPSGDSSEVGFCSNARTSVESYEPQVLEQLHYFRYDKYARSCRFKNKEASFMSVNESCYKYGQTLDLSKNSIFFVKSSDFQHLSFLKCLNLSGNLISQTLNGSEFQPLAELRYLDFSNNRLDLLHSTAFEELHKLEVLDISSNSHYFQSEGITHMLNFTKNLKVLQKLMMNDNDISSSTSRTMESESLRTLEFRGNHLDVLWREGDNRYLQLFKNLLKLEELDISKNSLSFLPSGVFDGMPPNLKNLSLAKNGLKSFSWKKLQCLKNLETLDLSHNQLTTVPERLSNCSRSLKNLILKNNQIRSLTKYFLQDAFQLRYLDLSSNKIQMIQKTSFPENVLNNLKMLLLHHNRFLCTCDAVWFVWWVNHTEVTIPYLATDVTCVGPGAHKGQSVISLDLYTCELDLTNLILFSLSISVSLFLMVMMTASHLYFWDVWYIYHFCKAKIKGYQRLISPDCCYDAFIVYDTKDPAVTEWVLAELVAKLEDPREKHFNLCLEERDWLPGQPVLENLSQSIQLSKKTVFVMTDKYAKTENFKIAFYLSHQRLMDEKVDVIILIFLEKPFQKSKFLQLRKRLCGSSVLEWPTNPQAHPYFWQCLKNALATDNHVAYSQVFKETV

[3] = Metabolic stability in human liver microsomes assessed as compound metabolized at 1 uM after 15 mins; type: ADME, microsome; conditions: read-out: Drug metabolism
In short: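 Mouse (M) or human (H) liver microsomes incubated with compound at 1 μM; percent metabolized after 15 min.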

Liver [4] = assay: Proinflammatory activity in C57BL/6J mouse liver assessed as IL-1beta levels at 0.3 mg/kg, po by multiplex assay; type: functional
Cynomolgus monkey [5] = assay: Induction of ISG response in cynomolgus monkey plasma assessed as upregulation of Mx1 mRNA expression at 9 mg/kg, po after 24 hrs by Fluidigm RT-qPCR analysis (reference value: 1); type: functional, Macaca fascicularis
In short: (§1)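 Cynomolgus monkeys, single oral doses of 1, 3, 9 and 30 mg/kg with a planned 2-week wash-out between doses. Systemic ISG (ISG15, Mx1, OAS1) mRNA was measured by Fluidigm RT-qPCR at 1, 2, 4, 8 and 24 h postdose.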

Cynomolgus monkey [6] = assay: Toxicity in cynomolgus monkey assessed as change in body weight up to 30 mg/kg, po; type: organism-based, Macaca fascicularis; conditions: in vivo
Cynomolgus monkey [7] = assay: Activation of monocytes in cynomolgus monkey plasma assessed as upregulation of MCP1 levels at 30 mg/kg, po after 24 hrs by Luminex assay (reference value: 385 pg/ml); type: functional, Macaca fascicularis
Cynomolgus monkey [8] = assay: Toxicity in cynomolgus monkey assessed as induction of clinical pathology changes up to 30 mg/kg, po; type: organism-based, Macaca fascicularis; conditions: in vivo
[9] = biological target: T1, TLR7 and TLR8 (Homo sapiens); assay: Agonist activity at TLR7/8 in human PBMCs co-cultured with primary human hepatocytes infected with HBV genotype C for 12 days assessed as increase in IL-12p40 levels up to 5 uM measured after 42 days
Plasma [10] = assay: Proinflammatory activity in C57BL/6J mouse plasma assessed as IL-1beta levels at 1 mg/kg, po by multiplex assay (reference value: 60 pg/ml); type: functional, organism-based
Plasma [11] = assay: Proinflammatory activity in C57BL/6J mouse plasma assessed as IL-6 levels at 10 mg/kg, po by multiplex assay (reference value: 505 pg/ml); type: functional
Cynomolgus monkey [12] = assay: Induction of ISG response in cynomolgus monkey plasma assessed as upregulation of Mx1 mRNA expression at 3 mg/kg, po after 24 hrs by Fluidigm RT-qPCR analysis (reference value: 1); type: functional, Macaca fascicularis; in short: as §1
Plasma [13] = assay: Effect on cytokine profile in C57BL/6J mouse plasma assessed as IL-12p70 levels at 1 mg/kg, po by multiplex assay (reference value: 560 pg/ml); type: functional
In short: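 Single oral gavage in 20% HP-β-CD to healthy C57BL/6 mice, groups of 15 at 0.3, 1, 3, 10 or 30 mg/kg. Three mice per group sacrificed at 0.5, 1, 2, 4 or 7 h. Plasma and liver cytokines by multiplex, maximum level reported, rounded to nearest multiple of 5.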

[14] = Cmax in C57BL/6J mouse plasma at 1 mg/kg, po by LC-MS analysis; type: ADME, organism-based; set-up: dose 1 mg/kg, route oral
In short: (§2)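 Healthy C57BL/6 mice, groups of 15, given a single oral dose (0.3, 1, 3, 10 or 30 mg/kg) in 20% HP-β-CD. Blood drawn at 0.5 h. Three mice per group sacrificed at 0.5, 1, 2, 4 or 7 h, and compound in plasma and liver measured by LC−MS. Values rounded to whole numbers.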

Liver [15] = assay: Proinflammatory activity in C57BL/6J mouse liver assessed as IL-6 levels at 0.3 mg/kg, po by multiplex assay (reference value: 10 pg/g); type: functional, organism-based
Cynomolgus monkey [16] = assay: Proinflammatory activity in cynomolgus monkey plasma assessed as TNFalpha levels at 1 mg/kg, po after 24 hrs by Luminex assay (reference value: 285 pg/ml); type: functional, organism-based; conditions: Macaca fascicularis
[17] = AUC (0 to last) in C57BL/6J mouse liver at 1 mg/kg, po by LC-MS analysis; type: ADME, organism-based; conditions: in vivo
In short: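 Healthy C57BL/6 mice were dosed once by mouth at 0.3, 1, 3, 10 or 30 mg/kg in 20% HP-β-CD, in groups of 15 per dose. Three mice per group were sacrificed at 0.5, 1, 2, 4 or 7 h, and plasma and liver compound levels were measured by LC–MS. Values were rounded to whole numbers.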

[18] = biological target: T1, TLR7 and TLR8 (Homo sapiens); assay: Agonist activity at TLR7/8 in human PBMCs co-cultured with primary human hepatocytes infected with HBV genotype C for 12 days assessed as increase in IL-10 levels up to 5 uM measured after 42 days
Liver [19] = assay: Proinflammatory activity in C57BL/6J mouse liver assessed as IL-6 levels at 1 mg/kg, po by multiplex assay (reference value: 10 pg/g); type: functional
[20] = test system: Toll-like receptor 7/8 (Homo sapiens); assay: Agonist activity at TLR7/8 in human PBMCs assessed as decrease in intracellular HBV RNA levels in human hepatocytes infected with HBV genotype C for 12 days followed by exposure to conditioned supernatant from up to 5 uM compound treated PBMCs measured after 42 days
[21] = Cmax in C57BL/6J mouse liver at 1 mg/kg, po by LC-MS analysis; type: ADME, organism-based; set-up: dose 1 mg/kg, route oral; in short: as §2
Cynomolgus monkey [22] = assay: Toxicity in cynomolgus monkey assessed as induction of emesis at 30 mg/kg, po after 1 hr postdosing; type: organism-based, Macaca fascicularis; conditions: in vivo
[23] = test system: Toll-like receptor 7/8 (Homo sapiens); assay: Agonist activity at TLR7/8 in human PBMCs assessed as decrease in HBsAg levels in human hepatocytes infected with HBV genotype C for 12 days followed by exposure to conditioned supernatant from up to 5 uM compound treated PBMCs measured after 42 days
Cynomolgus monkey [24] = assay: Effect on cytokine profile in cynomolgus monkey plasma assessed as IP10 levels at 3 mg/kg, po after 24 hrs by Luminex assay (reference value: 18.5 pg/ml); type: functional, Macaca fascicularis
In short: (§3)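 Healthy cynomolgus monkeys given single oral doses of 1, 3, 9 and 30 mg/kg, with a 2-week wash-out planned between doses. Systemic cytokine levels in plasma were sampled at 0.5, 1, 2, 4, 9 and 24 h postdose.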

[25] = biological target: Alpha-1A adrenergic receptor; assay: Inhibition of alpha-1A adrenergic receptor (unknown origin)
Cynomolgus monkey [26] = assay: Induction of ISG response in cynomolgus monkey plasma assessed as upregulation of Isg15 mRNA expression at 9 mg/kg, po after 24 hrs by Fluidigm RT-qPCR analysis (reference value: 1); type: functional, Macaca fascicularis; in short: as §1
Cynomolgus monkey [27] = assay: Effect on cytokine profile in cynomolgus monkey plasma assessed as IL-15 levels at 1 mg/kg, po after 24 hrs by Luminex assay (reference value: 20 pg/ml); type: functional, Macaca fascicularis; in short: as §3
[28] = Protein binding in dog plasma fraction at 5 uM after 4.5 hrs LC-MS/MS-based rapid equilibrium dialysis method; type: ADME, cell-free, Canis lupus familiaris; conditions: read-out: PPB (converted)

## CCC[C@@H](CCO)Nc1nc(N)nc2c(F)cccc12
[1]
  hepatic extraction ratio: 0.74
[2]
  Activity: Active
[3]
  metabolised at 0.25 h, 1 µM: 43%
Liver [4]
  Activity: 9765 pg/g
Cynomolgus monkey [5]
  fold change (FC): 55
Cynomolgus monkey [6]
  Activity: Non-Toxic
Cynomolgus monkey [7]
  Activity: >10000 pg/mL
Cynomolgus monkey [8]
  Activity: Non-Toxic
[9]
  Activity: Active
Plasma [10]
  Activity: Below limit of detection
Plasma [11]
  Activity: >10000 pg/mL
Cynomolgus monkey [12]
  fold change (FC): 50
Plasma [13]
  Activity: 380 pg/mL
[14]
  Cmax: 9 ng/mL
Liver [15]
  Activity: Below limit of detection
Cynomolgus monkey [16]
  Activity: Below limit of detection
[17]
  AUClast: 148 ng·h/g
[18]
  Activity: Active
Liver [19]
  Activity: 905 pg/g
[20]
  Activity: Active
[21]
  Cmax: 188 ng/g
Cynomolgus monkey [22]
  Activity: Toxic
[23]
  Activity: Dose-dependent effect
Cynomolgus monkey [24]
  Activity: 1490 pg/mL
[25]
  IC50: > 10 µM
Cynomolgus monkey [26]
  fold change (FC): 560
Cynomolgus monkey [27]
  Activity: 20 pg/mL
[28]
  fraction unbound at 4.5 h, 5 µM: 0.59
